Experimental data from ChEMBL document CHEMBL3526048, “In vitro metabolism of rivoglitazone, a novel peroxisome proliferator-activated receptor γ agonist, in rat, monkey, and human liver microsomes and freshly isolated hepatocytes” (Drug Metab Dispos, 2011).

Key:
Liver microsome [1] = assay: Drug metabolism in Sprague-Dawley rat liver microsomes assessed as formation of 2-mercapto-3-(4-((6-methoxy-1-methyl-1H-benzo[d]imidazol-2-yl)methoxy)phenyl)propanamide at 20 uM after 2 hrs by radio-HPLC/LC-MS/MS analysis in presence of NADPH-generating system and NADPH-generating system/SAM; format: ADME
Liver microsome [2] = assay: Drug metabolism in human liver microsomes assessed as formation of 2-mercapto-3-(4-((6-methoxy-1-methyl-1H-benzo[d]imidazol-2-yl)methoxy)phenyl)propanoic acid at 20 uM after 2 to 4 hrs by radio-HPLC/LC-MS/MS analysis in presence of UDPGA, UDPGA/SAM and NADPH-generating system; format: ADME
[3] = Drug metabolism in human hepatocytes assessed as formation of 3-(4-((6-methoxy-1-methyl-1H-benzo[d]imidazol-2-yl)methoxy)phenyl)-2-(methylsulfonyl)propanamide at 30 uM after 3 hrs by radio-HPLC/LC-MS/MS analysis in presence of NADPH-generating system/SAM; format: ADME, cell-based, Hepatocyte
Cytochrome P450 2C9 [4] = target: T1, Cytochrome P450 2C9 (Homo sapiens, UniProt P11712); assay: Activity of human CYP2C9 expressed in microsomes isolated from baculovirus infected insect cell assessed as enzyme-mediated 5-(4-((6-methoxy-1H-benzo[d]imidazol-2-yl)methoxy)benzyl)thiazolidine-2,4-dione formation at 20 uM after 2 hrs by radio-HPLC/LC-MS/MS analysis in presence of NADPH-generating system and NADPH-generating system/SAM; format: ADME
Cytochrome P450 2C9 [5] = target: T1, Cytochrome P450 2C9; assay: Activity of human CYP2C9 expressed in microsomes isolated from baculovirus infected insect cell assessed as enzyme-mediated 3-(4-((6-methoxy-1-methyl-1H-benzo[d]imidazol-2-yl)methoxy)phenyl)-2-(methylsulfonyl)propanamide formation at 20 uM after 2 hrs by radio-HPLC/LC-MS/MS analysis in presence of NADPH-generating system/SAM; format: ADME
[6] = Drug metabolism in cynomolgus monkey liver microsomes assessed as formation of 5-(4-((6-hydroxy-1-methyl-1H-benzo[d]imidazol-2-yl)methoxy)benzyl)thiazolidine-2,4-dione at 20 uM after 2 hrs by radio-HPLC/LC-MS/MS analysis in presence of NADPH-generating system and NADPH-generating system/SAM; format: ADME, Macaca fascicularis
Cytochrome P450 1A2 = target: T2, Cytochrome P450 1A2 (Homo sapiens, UniProt P05177); assay: (§1) Activity of human CYP1A2 expressed in microsomes isolated from baculovirus infected insect cell assessed as enzyme-mediated (2S,3S,4S,5R,6R)-3,4,5-trihydroxy-6-(5-(4-((6-methoxy-1-methyl-1H-benzo[d]imidazol-2-yl)methoxy)benzyl)-2,4-dioxothiazolidin-3-yl)tetrahydro-2H-pyran-2-carboxylic acid formation at 20 uM after 2 hrs by radio-HPLC/LC-MS/MS analysis in presence of UDPGA and UDPGA/SAM; format: ADME
T2 sequence (P05177 whole entry): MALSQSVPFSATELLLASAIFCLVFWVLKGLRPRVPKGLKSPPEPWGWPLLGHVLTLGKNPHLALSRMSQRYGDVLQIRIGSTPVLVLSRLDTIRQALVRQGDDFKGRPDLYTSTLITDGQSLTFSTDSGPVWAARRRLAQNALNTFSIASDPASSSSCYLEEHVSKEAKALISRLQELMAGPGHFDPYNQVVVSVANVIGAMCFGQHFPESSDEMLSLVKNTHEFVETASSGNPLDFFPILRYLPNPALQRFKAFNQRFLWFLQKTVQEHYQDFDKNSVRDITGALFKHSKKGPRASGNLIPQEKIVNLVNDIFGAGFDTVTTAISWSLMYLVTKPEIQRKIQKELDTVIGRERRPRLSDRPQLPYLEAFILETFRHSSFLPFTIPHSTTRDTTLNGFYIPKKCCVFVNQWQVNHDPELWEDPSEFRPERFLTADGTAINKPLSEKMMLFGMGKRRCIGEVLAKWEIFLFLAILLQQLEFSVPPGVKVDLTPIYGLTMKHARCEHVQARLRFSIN

Cytochrome P450 2C9 [7] = target: T1, Cytochrome P450 2C9; assay: as §1, with “CYP2C9” for “CYP1A2”; format: ADME
[8] = target: T3, UDP-glucuronosyltransferase 1A10 (Homo sapiens, UniProt Q9HAW8); assay: as §1, with “human UGT1A10” for “human CYP1A2”, “after 4” for “after 2”, “UDPGA” for “UDPGA and UDPGA/SAM”; format: ADME
T3 sequence (Q9HAW8 whole entry): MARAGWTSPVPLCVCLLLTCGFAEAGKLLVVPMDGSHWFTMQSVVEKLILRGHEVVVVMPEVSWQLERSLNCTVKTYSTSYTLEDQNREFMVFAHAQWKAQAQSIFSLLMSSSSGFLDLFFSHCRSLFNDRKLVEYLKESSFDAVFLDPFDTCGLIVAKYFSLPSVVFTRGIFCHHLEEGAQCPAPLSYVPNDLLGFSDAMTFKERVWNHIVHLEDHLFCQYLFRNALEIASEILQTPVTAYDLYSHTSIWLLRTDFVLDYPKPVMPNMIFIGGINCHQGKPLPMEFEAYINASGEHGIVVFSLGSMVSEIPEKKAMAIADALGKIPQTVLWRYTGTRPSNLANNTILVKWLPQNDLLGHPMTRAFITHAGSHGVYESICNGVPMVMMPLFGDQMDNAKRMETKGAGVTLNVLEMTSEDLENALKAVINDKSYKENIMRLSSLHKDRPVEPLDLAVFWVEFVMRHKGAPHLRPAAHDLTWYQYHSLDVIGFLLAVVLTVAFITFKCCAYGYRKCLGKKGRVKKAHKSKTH
Method in brief: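 Alamethicin (50 μg/mg protein, 15 min on ice) pretreated expressed human UGT microsomes (1 mg/ml protein) from baculovirus-infected insect cells. Incubation with [¹⁴C]rivoglitazone (20 μM) in 100 mM Tris-HCl (pH 7.5) with 10 mM MgCl₂, started by 5 mM UDPGA, 4 h at 37°C with shaking. UGT insect-cell control supersomes were run alongside. Acetonitrile stop, concentrated supernatant analysed by radio-HPLC, LC-MS and LC-MS/MS.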

Cytochrome P450 3A4 = Cytochrome P450 3A4 (Homo sapiens, UniProt P08684); assay: Activity of human CYP3A4 expressed in microsomes isolated from baculovirus infected insect cell assessed as enzyme-mediated 3-(4-((6-methoxy-1-methyl-1H-benzo[d]imidazol-2-yl)methoxy)phenyl)-2-(methylthio)propanamide formation at 20 uM after 2 hrs by radio-HPLC/LC-MS/MS analysis in presence of NADPH-generating system/SAM; format: ADME
[9] = Drug metabolism in monkey hepatocytes assessed as formation of 5-(4-((6-hydroxy-1-methyl-1H-benzo[d]imidazol-2-yl)methoxy)benzyl)thiazolidine-2,4-dione at 30 uM after 3 hrs by radio-HPLC/LC-MS/MS analysis in presence of NADPH-generating system and NADPH-generating system/SAM; conditions: cynomolgus monkey

T1 sequence (P11712 whole entry): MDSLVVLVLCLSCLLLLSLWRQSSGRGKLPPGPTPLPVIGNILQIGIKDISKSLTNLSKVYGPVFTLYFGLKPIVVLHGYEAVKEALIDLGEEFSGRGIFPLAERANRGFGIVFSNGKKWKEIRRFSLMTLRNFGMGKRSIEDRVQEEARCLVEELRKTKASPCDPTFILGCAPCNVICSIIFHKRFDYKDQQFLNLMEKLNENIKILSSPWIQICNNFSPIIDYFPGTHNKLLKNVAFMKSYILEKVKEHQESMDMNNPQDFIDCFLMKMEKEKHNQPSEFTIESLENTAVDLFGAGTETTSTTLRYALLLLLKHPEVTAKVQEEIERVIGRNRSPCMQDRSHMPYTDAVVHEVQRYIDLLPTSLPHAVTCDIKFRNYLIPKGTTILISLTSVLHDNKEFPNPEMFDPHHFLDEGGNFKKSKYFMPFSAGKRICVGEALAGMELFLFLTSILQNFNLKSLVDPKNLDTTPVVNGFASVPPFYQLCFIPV
Sequence of Cytochrome P450 3A4 (P08684 whole entry): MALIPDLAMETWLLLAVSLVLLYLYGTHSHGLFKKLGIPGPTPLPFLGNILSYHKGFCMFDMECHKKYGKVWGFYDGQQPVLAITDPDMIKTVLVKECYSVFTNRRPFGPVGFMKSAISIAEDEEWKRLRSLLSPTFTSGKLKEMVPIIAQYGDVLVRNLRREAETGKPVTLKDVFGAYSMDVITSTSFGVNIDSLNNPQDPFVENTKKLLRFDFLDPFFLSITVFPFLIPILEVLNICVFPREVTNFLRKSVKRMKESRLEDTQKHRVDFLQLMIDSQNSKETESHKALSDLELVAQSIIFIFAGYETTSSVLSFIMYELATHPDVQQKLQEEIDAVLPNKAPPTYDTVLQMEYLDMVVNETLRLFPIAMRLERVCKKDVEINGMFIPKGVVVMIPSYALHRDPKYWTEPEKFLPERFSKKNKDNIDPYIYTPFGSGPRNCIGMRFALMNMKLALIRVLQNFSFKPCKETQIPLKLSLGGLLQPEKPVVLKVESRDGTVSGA

Drug metabolism (Liver microsome [1]): metabolite_detected | Drug metabolism (Liver microsome [2]): metabolite_detected | Drug metabolism [3]: metabolite_detected | Drug metabolism (Cytochrome P450 2C9 [4]): metabolite_detected | Drug metabolism (Cytochrome P450 2C9 [5]): metabolite_not_detected | Drug metabolism [6]: metabolite_detected | Drug metabolism (Cytochrome P450 1A2): metabolite_not_detected | Drug metabolism (Cytochrome P450 2C9 [7]): metabolite_not_detected | Drug metabolism [8]: metabolite_not_detected | Drug metabolism (Cytochrome P450 3A4): metabolite_not_detected | Drug metabolism [9]: metabolite_detected
SMILES: COc1ccc2nc(COc3ccc(C[14CH]4SC(=O)NC4=O)cc3)n(C)c2c1.Cl (racemic)
